Active and inactive are the calls of the source. No cut-off for these calls is given here.
What was measured:
Rattus norvegicus [1] = assay: Percentage of fall in systolic blood pressure (SBP) at the following hours after dosing at 17 mg/kg (po) at 5 hr in spontaneously hypertensive rats(SHR); format: functional, Artery
In short: (§1)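 Male spontaneously hypertensive rats (Wistar-Kyoto strain), unanesthetized, dosed orally; systolic pressure measured by indirect tail cuff. Before each reading, rats warmed at 35-37 °C for 15-20 min to dilate the caudal artery. Five rats per treatment group; result is percentage fall in systolic pressure versus untreated control. Significance tested against control.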

Rattus norvegicus [2] = assay: Percentage of fall in systolic blood pressure (SBP) at the following hours after dosing at 17 mg/kg (po) at 24 hr in spontaneously hypertensive rats(SHR); format: functional, Artery; in short: as §1
Rattus norvegicus [3] = assay: […] systolic blood pressure (SBP) for compound-treated group relative to the value for untreated control at 8 mg/kg dose (po) in spontaneously hypertensive rats(SHR); format: functional, Artery; in short: as §1
Rattus norvegicus [4] = assay: Percentage of fall in systolic blood pressure (SBP) at the following hours after dosing at 8 mg/kg (po) at 5 hr in spontaneously hypertensive rats(SHR); format: functional, Artery; in short: as §1
Rattus norvegicus [5] = assay: Percentage of fall in systolic blood pressure (SBP) at the following hours after dosing at 8 mg/kg (po) at 7.5 hr in spontaneously hypertensive rats(SHR); format: functional, Artery; in short: as §1
Rattus norvegicus [6] = assay: Percentage of fall in systolic blood pressure (SBP) at the following hours after dosing at 8 mg/kg (po) at 24 hr in spontaneously hypertensive rats(SHR); format: functional, Artery; in short: as §1
Rattus norvegicus [7] = assay: […] systolic blood pressure (SBP) for compound-treated group relative to the value for untreated control at 17 mg/kg dose (po) in spontaneously hypertensive rats(SHR); format: functional, Artery; in short: as §1
Rattus norvegicus [8] = assay: Percentage of fall in systolic blood pressure (SBP) at the following hours after dosing at 17 mg/kg (po) at 2 hr in spontaneously hypertensive rats(SHR); NS mmeans not significant; format: functional, organism-based; design: dose 17 mg/kg; details: Artery; in short: as §1
Rattus norvegicus [9] = assay: Percentage of fall in systolic blood pressure (SBP) at the following hours after dosing at 8 mg/kg (po) at 2 hr in spontaneously hypertensive rats(SHR); NS means not significant; format: functional, organism-based; design: dose 8 mg/kg; details: Artery; in short: as §1
Rattus norvegicus [10] = assay: Percentage of fall in systolic blood pressure (SBP) at the following hours after dosing at 17 mg/kg (po) at 7.5 hr in spontaneously hypertensive rats(SHR); format: functional, Artery; in short: as §1
Adrenergic receptor beta = Adrenergic receptor beta (Rattus norvegicus, UniProt P18090+P10608+P26255); assay: Evaluated for beta-receptor affinity, determined in rat brain membrane fraction with [3H]- dihydroalprenolol; format: cell membranes
In short: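 Rat brain with cerebellum removed, homogenized in ice-cold 50 mM Tris-HCl pH 8.0 and spun at 50000g for 15 min, pellet washed once more the same way. Binding used 0.4-0.6 mg protein, 1 nM [3H]dihydroalprenolol, 50 mM Tris pH 8.0, and 5-10 competitor concentrations. IC50 read visually from a semilog plot; Ki from Cheng-Prusoff with KD approximately 1 nM.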

Rattus norvegicus [11] = assay: Evaluated for the percentage inhibition of the depressor response of isoproterenol (0.25 mg/kg, iv) in spontaneously hypertensive rats at 150 mg/kg peroral dose

## CCCNCC(O)COc1ccc2c(=O)c(-c3ccccc3)c(-c3ccccc3)oc2c1 (configuration not stated)
Rattus norvegicus [1]
  Decrease in SBP: 11%
Rattus norvegicus [2]
  Decrease in SBP: 14%
Rattus norvegicus [3]
  SBP: 191 mmHg
Rattus norvegicus [4]
  Decrease in SBP: 12%
Rattus norvegicus [5]
  Decrease in SBP: 16%
Rattus norvegicus [6]
  Decrease in SBP: 10%
Rattus norvegicus [7]
  SBP: 198 mmHg
Rattus norvegicus [8]
  Decrease in SBP: inactive
Rattus norvegicus [9]
  Decrease in SBP: inactive
Rattus norvegicus [10]
  Decrease in SBP: 20%
Adrenergic receptor beta
  Ki: > 0.00005 M
Rattus norvegicus [11]
  inhibition: inactive

Reference: ChEMBL document CHEMBL1123732, “Flavones. 1. Synthesis and antihypertensive activity of (3-phenylflavonoxy)propanolamines without beta-adrenoceptor antagonism” (J Med Chem, 1987)
